# Most compounds without a hit are left out; they make up all but 1.3% or so of the library.
# S1P3 antagonist = S1P3 receptor antagonists, primary screen, cell-based; CHO S1P3 NFAT-BLA reporter, FRET fluorescence, antagonist mode; AID 485, 2006; actives 0.27% (n = 170,000); Sphingosine 1-phosphate receptor 3 (Homo sapiens), Q99500; inhibition, % at 4.98 µM;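 active = inhibition above the plate cutoff, the mean inhibition of test wells on that plate plus 3 SD, cut at about 28% in these data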;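 also: cells challenged with S1P at its EC80 of 0.8 µM; blue over green emission ratio from cleaved BLA substrate after 4 h stimulation; 0% = S1P-stimulated wells and 100% = unstimulated DMSO-only wells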
# Target sequence (Q99500 whole entry, looked up): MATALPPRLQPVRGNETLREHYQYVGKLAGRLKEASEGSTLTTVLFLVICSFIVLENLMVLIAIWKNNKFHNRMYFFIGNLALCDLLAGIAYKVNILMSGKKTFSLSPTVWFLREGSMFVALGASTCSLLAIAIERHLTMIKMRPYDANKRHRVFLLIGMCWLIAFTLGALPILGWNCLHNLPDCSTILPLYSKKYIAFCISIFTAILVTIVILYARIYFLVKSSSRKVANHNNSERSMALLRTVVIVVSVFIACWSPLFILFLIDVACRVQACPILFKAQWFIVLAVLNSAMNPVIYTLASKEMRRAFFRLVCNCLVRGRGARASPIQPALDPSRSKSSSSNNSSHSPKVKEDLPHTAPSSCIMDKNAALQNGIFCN
# Dynein transport = inhibitors of GR-EGFP nuclear translocation, primary screen, dynein cargo transport inhibitor project, imaging, high-content, 3617.4 mouse cells; test concentration mostly 20 µM; stimulated with dexamethasone, 1 µM; active compounds read low; z-score, hits read low; actives 0.47% (n = 220,000);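 active = plate z-score of nuclear minus cytoplasmic receptor signal below a set negative limit, without overly bright fluorescence or cell loss, cut at about -3.5 in these data, passing the limit was not always enough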;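 also: z-score of nuclear minus cytoplasmic ring GR-EGFP intensity difference per well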
#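 medium = tetracycline-free induction medium containing charcoal-stripped FBS | probe or stimulus = dexamethasone, 1.0 µM final | timing = 48 h induction, then 1 h compound, then 30 min agonist, 37 °C | detection = automated 10x imaging of fixed Hoechst-stained cells | read-out basis = nuclear versus cytoplasmic GR-EGFP signal, averaged per well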
# Hsp70 act = Hsp70 transcriptional activators, primary screen, cell-based, HeLa, Hsp70 promoter luciferase, luminescence, 10 µM; HeLa Hsp70 promoter luciferase reporter; scaled: vehicle 0, proteasome-inhibitor control 100%; activation, % at 10 µM; actives 0.04% (n = 200,000);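 active = activation above the mean across all tested compounds plus 3 SD, cutoff set per campaign, cut at about 5.5% in these data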;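 also: 100% = MG132 at 30 µM as the positive control and 0% = DMSO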
# S1P4 agonist = S1P4 receptor agonists, primary screen, cell-based. S1P4-expressing cell line, agonist reporter assay. activation, % at 4.98 µM. actives 0.35% (n = 220,000). AID 1509, 2009; in the data active = activation above about 11%;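 also: 0% = DMSO vehicle and 100% = reference agonist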
# Mdm2 ligase inh = MDM2-luciferase reporter signal enhancers, primary screen, MDM2 E3 ligase inhibitor project, cell-based, luminescence, 1536-well. E3 ubiquitin-protein ligase Mdm2 (Homo sapiens), Q00987. cell-based MDM2 ubiquitination luciferase reporter, 2 h; 0 = plate control, 100 = twice control, blank-subtracted. signal enhancement, % at 5 µM. actives 0.11% (n = 210,000);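 active = signal enhancement of 30% or more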;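 also: luminescence tracks abundance of the self-degrading MDM2-luciferase fusion protein; higher signal means inhibition of MDM2 E3 ligase activity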
#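 Test system: stable mammalian line carrying autodegrading MDM2–luciferase fusion reporter; quantity: 2000 cells in each well; times: 4 h cell settling then 2 h compound exposure, 37 °C; detection: luminescence with SteadyLite reagent, 15 min at room temperature; evaluation: percent signal gain over controls, blank-subtracted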
# S1P4 antag = S1P4 receptor antagonists, primary screen, cell-based | S1P4-expressing cells, antagonist mode, reporter read-out | inhibition, % at 4.98 µM | Sphingosine 1-phosphate receptor 4 (Homo sapiens), O95977 | actives 0.26% (n = 220,000); in the data active = inhibition above about 29%;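 also: 0% = wells stimulated with agonist and 100% = vehicle wells without agonist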
# Dynein inh conf = dynein cargo transport inhibitors, GR-EGFP translocation, confirmation, imaging, high-content imaging, GR-EGFP cells | shares compounds with Dynein transport | calls only at 20 µM | 3617.4 GR-EGFP nuclear translocation imaging, dexamethasone-induced | actives 69% (n = 1,000);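 active = inhibition of receptor movement into the nucleus at or above a set limit in both runs, with normal cell brightness and cell count; inconclusive = limit reached in only one run, brightness and count normal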;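 also: dexamethasone at 1 µM final in well for 30 min; nuclear minus cytoplasmic GR-EGFP mean intensity difference in channel 2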
# Numbers without * were called inactive; i = inactive; ? = inconclusive; . = no result shown; + = active, no number.
SMILES,S1P3 antagonist,Dynein transport,Hsp70 act,S1P4 agonist,Mdm2 ligase inh,S1P4 antag,Dynein inh conf
CC(=O)N(C)Cc1ccc(C(=O)CCl)cc1,-4,-4.6,0,-4,-25,-11,+
CC(C)(C)c1cc2nc(N)nc(N)n2n1,-5,0.38,.,0,-9,15,.
O=C(Oc1cccnc1)c1ccco1,.,0.24,0,3,12,9,.
COc1ccc(CNC(=O)C2CCCN(S(=O)(=O)c3cc(C)ccc3OC)C2)cc1 (stereo not given),-14,-0.4,0,-1,5,-6,.
Cc1ccc(-c2nsc(SCC(=O)NCc3ccc4c(c3)OCO4)n2)cc1,-22,0.091,0,-1,-2,-5,.
CCOc1ccc(CCNC(=O)COC(=O)c2ccc(OC)c(OC)c2OC)cc1OCC,-18,1.2,0,1,-15,-11,.
CCOC(=O)c1c(NC(=O)/C=C/C(=O)O)sc(C)c1-c1ccc(C(C)(C)C)cc1,-1,-2.5,0,-1,-18,20,.
O=C(/C=C/C=C/c1ccccc1)c1ccco1,-1,-4.3*,.,-1,-5,19,i
COC(=O)c1ccc(OCC(O)Cn2nnc3ccccc32)cc1 (stereo not given),4,0.64,1,1,-5,-19,.
CCCCCCC(=O)N(O)C1CC(=O)N(c2ccc(F)cc2)C1=O (stereo not given),12,-4.7*,.,2,-10,-6,+
O=c1c2ccccc2nc(/C=C/c2ccc([N+](=O)[O-])o2)n1CCCO,.,-5.6*,1,0,9,2,+
Cc1ccccc1NC(=O)C(Cl)=C(Cl)Cl,-9,-3.8*,0,0,-3,26,+
CC(C)Oc1ccc(/C(O)=C2/C(=O)C(=O)N(CCCN3CCOCC3)C2c2ccncc2)cc1 (stereo not given),-43,.,.,.,.,.,.
CCCCn1c(CCC)nc([N+](=O)[O-])c1Sc1ccc(Cl)cn1,.,-3.6*,0,0,-3,21,+
O=C(Nc1nnc(COc2ccc(Cl)cc2)s1)c1ccco1,-14,-0.52,0,-3,-9,1,.
CS(=O)(=O)N1CCCC(C(=O)N2CCN(c3cccc(Cl)c3)CC2)C1 (stereo not given),8,-1.1,0,1,.,-12,.
COC(=O)Cn1c(O)c(N=NC(=O)c2ccc3c(c2)OCO3)c2ccccc21,-28,0.044,0,0,-17,4,.
CC(=O)N1CCc2cc(N=NC3=C(O)CC(C)(C)CC3=O)ccc21,13,0.65,0,2,-16,-4,.
CC1(C)Cc2c(sc3c2c(N)nc(=S)n3Cc2ccc(Br)cc2)CO1,-5,-0.057,.,3,-8,3,.
Cc1cccc(/C=N/NC(=O)c2cc3c(s2)-c2ccccc2CC3)c1,.,0.47,0,-1,-2,1,.
COc1cc(N2CCCC2)c(OC)cc1/C=C1/NC(=S)NC1=O,4,-4.4,0,-1,-13,2,i
CSc1ccc(/C=C/C(=O)OCC(=O)N(C)CCC#N)cc1,-14,-1.1,0,-1,-8,-4,.
N#CC1=C(N)OC2=C(CC/C2=C\c2ccccc2)C1c1ccccc1 (stereo not given),.,-4.3,0,-1,-12,22,+
COCCN(C(=S)Nc1cc(C)cc(C)c1)C(C)c1ccco1 (stereo not given),-25,-0.58,0,0,-41,-18,.
CCCC(=O)OCCNc1cc(SCCC(=O)OC)c2nonc2c1[N+](=O)[O-],-10,-4.5*,0,-3,-16,-29,+
SMILES,S1P3 antagonist,Dynein transport,Hsp70 act,S1P4 agonist,Mdm2 ligase inh,S1P4 antag,Dynein inh conf
Cc1ccc(NC(=O)CSc2ncc3ccccn23)cc1,2,0.55,0,2,-8,-16,.
O=C1C(Cl)=C(N2CCCCC2)C(=O)C(Cl)=C1c1cnc(N2CCCCC2)s1,.,-4.9*,0,1,72*,2,+
CC(=O)Nc1sc(/C(C#N)=C\c2cccc(Cl)c2)nc1-c1ccc(C)cc1,24,-5.9,0,0,-14,-9,i
Cc1nc([N+](=O)[O-])c(Br)n1CC(=O)c1ccc(Br)cc1,.,-4.3*,0,-2,-6,15,+
Cc1nn(Cc2ccccc2)c(C)c1NC(=O)CCCn1nc(C)c([N+](=O)[O-])c1C,7,-0.33,0,2,-15,-18,.
CCCSC1=C(C#N)C(c2ccccc2C)CC(=O)N1 (stereo not given),15,-0.96,0,1,-13,-12,.
COc1cccc(/C=N/n2c(C)c3c(C)nnc(C)c3c2C)c1O,-14,.,.,.,.,.,.
OCC1CCCN(Cc2cn(Cc3ccccc3)nc2-c2cc3ccccc3o2)C1 (stereo not given),-17,0.84,0,1,8,5,.
O=S(=O)(CCN(CCS(=O)(=O)C(F)(F)F)CC1CCCO1)C(F)(F)F (stereo not given),11,-4.1*,0,2,-22,5,?
COc1ccc(CN(CCC(c2ccccc2)c2ccc(OC(C)C)cc2)C(=O)CCl)cc1OC (stereo not given),-2,-6.9*,0,-2,.,1,+
O=[N+]([O-])c1ccc(N/N=C/c2c[nH]c3ccccc23)c(S(=O)(=O)Nc2ccc(Cl)cc2)c1,.,-2.6,0,-1,-6,-4,.
CS(=O)(=O)c1nc(-c2ccc(Br)cc2)cc(-c2ccccc2)c1C#N,.,-6*,0,0,1,5,+
COC(=O)[C@H](CC(C)C)NC(=O)NCc1ccc(Cl)cc1,-16,-0.21,.,0,7,-8,.
COc1cc(C2Oc3ccccc3C=C2[N+](=O)[O-])cc(OC)c1OC (stereo not given),-9,-5.6*,.,1,-7,-3,+
O=[N+]([O-])c1cc([N+](=O)[O-])c2cccnc2c1Oc1ccccc1O,-27,-4.4*,0,-1,-11,-13,+
CCn1nc(C)c(CNC(=O)CC2C(=O)NCCN2CC(C)C)c1C (stereo not given),-21,1.5,0,0,-20,1,.
c1ccc(CSc2ncccn2)cc1,25,0.067,0,1,-21,-23,.
CCNc1nc2cccnc2s1,8,0.036,.,2,1,0,.

# Compound activity: PubChem BioAssay, several laboratories
